Assay results: paper PMC5397363 (Molecular microbiology, 2017)
“And” between values parts separate entries of the source, which are not always exact repeats. Identical values can stand only once. * marks the point of attachment. CH2Cl = ClC*

How the values were obtained:
[1] = target: T1, Prp (Staphylococcus aureus, UniProt Q2FXS9); test: Fluorogenic peptide cleavage assay, Michaelis-Menten kinetics of wild-type Prp; assay type: biochemical; details: pH 7.0
[2] = target: T1, Prp; test: Reaction of Prp with Ellman's reagent under non-denaturing conditions
[3] = target: T1, Prp; test: Inhibition of Prp by chloromethylketone-containing substrate peptide; assay type: biochemical
In short: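 Recombinant S. aureus Prp was purified on Ni-NTA, with the His6-SUMO tag removed by Ulp1. It was tested in a fluorogenic peptide cleavage assay in 50 mM sodium phosphate pH 7.0 with 1.5 mM DTT, 2.35 mM EDTA and 2.53% DMSO (final). Fluorescence (ex 325/em 414 nm) was read every 8 s for 10 min at ambient temperature. Percent inhibition was taken from initial velocities relative to a no-inhibitor control.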

T1 sequence (Q2FXS9 whole entry): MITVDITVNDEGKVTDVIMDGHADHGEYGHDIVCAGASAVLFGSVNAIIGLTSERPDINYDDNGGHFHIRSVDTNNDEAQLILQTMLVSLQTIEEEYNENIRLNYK

2-aminobenzoic acid-KLNLQFFASKK-dinitrophenol [fluorogenic substrate]
turnover number (kcat) ([1]; ET constrained to 42.765 nM active sites (2 per dimer)): 0.0458 ± 0.0014 s⁻¹ and 0.05 ± 0.00 s⁻¹ | specificity constant (kcat/Km) [1]: 251100 ± 39300 M⁻¹ s⁻¹ and 250000 ± 40000 M⁻¹ s⁻¹

O=C(O)c1cc(SSc2ccc([N+](=O)[O-])c(C(=O)O)c2)ccc1[N+](=O)[O-] [Ellman’s reagent, 5,5′-dithiobis(2-nitrobenzoic acid)]
reaction with Prp (qualitative) [2]: readily reacts

Ac-KLNLQFF-CH2Cl
inhibition of Prp (qualitative) [3]: inhibited
